Assay results reported in ChEMBL document CHEMBL1641397, “Camphoratins A-J, potent cytotoxic and anti-inflammatory triterpenoids from the fruiting body of Taiwanofungus camphoratus” (J Nat Prod, 2010).

How the values were obtained:
[1] = system: KB; test: Cytotoxicity against human KB cells after 3 days by sulforhodamine B assay; format: functional, cell-based
[2] = Cytotoxicity against human KBVIN cells after 3 days by sulforhodamine B assay; format: functional, cell-based
In short: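 KB and vincristine-selected KB-VIN grown in RPMI-1640 with 25 mM HEPES and 10% FBS at 37 °C. KB-VIN challenged with 0.5 μg/mL vincristine every two weeks, drug withdrawn at least one day before use. Seeded at 5000 cells/well, compounds at 20 down to 0.16 μM for 3 days. TCA fixation, SRB stain, absorbance at 562 nm. EC50 interpolated, average of at least two independent determinations.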

[3] = system: BV-2; test: Antiinflammatory activity in mouse BV2 cells assessed as inhibition of LPS-induced iNOS-dependent nitrite production after 24 hrs by Griess method; format: functional, cell-based
[4] = system: BV-2; test: Antiinflammatory activity in mouse BV2 cells assessed as inhibition of NOX-dependent ROS production up to 50 uM; format: functional, cell-based
[5] = Antiinflammatory activity in human PMNC cells assessed as inhibition of fMLP-induced NOX-dependent ROS production up to 50 uM; format: functional, cell-based
[6] = Cytotoxicity against human KBVIN cells at 20 uM after 3 days by sulforhodamine B assay; format: functional; conditions: 72 h
In short: (§1)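 KB or KB-VIN cells (KB-VIN held under intermittent 0.5 μg/mL vincristine, withdrawn at least one day before use). Seeded at 5000 cells/well and exposed to compound at 20 μM for 3 days. Cells fixed with TCA, stained with SRB, absorbance read at 562 nm. Value is % inhibition of growth versus untreated cells.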

[7] = system: KB; test: Cytotoxicity against human KB cells at 20 uM after 3 days by sulforhodamine B assay; format: functional, cell-based; in short: as §1
[8] = Homo sapiens, PMNC, read-out: IC50
[9] = Mus musculus, BV-2, 24 h, read-out: IC50
[10] = Mus musculus, BV-2, read-out: IC50
[11] = Homo sapiens, KB, 72 h, read-out: EC50
[12] = Homo sapiens, KBVIN, 72 h, read-out: EC50

| Structure (SMILES) | EC50 ([2]; kbvin) | IC50 ([4]; bv-2) | IC50 [5, 8] [µM] | IC50 [3, 9] [µM] | EC50 [1, 11] [µM] | EC50 [2, 12] [µM] | also measured |
| --- | --- | --- | --- | --- | --- | --- | --- |
| C=C(CC[C@@H](C)[C@H]1CC[C@H]2C3=C(C(=O)C[C@]12C)[C@@]1(C)CC[C@@H](O)[C@](C)(O)[C@@H]1C[C@@H]3O)C(C)C(=O)O (stereo not given in full) [ANTCIN K] | Not Active | Not Active | 47.2 | – | – | – | EC50 ([1]; kb): Not Active; IC50 ([3]; bv-2): Not Active |
| CC(C)[C@@H](C)/C=C/[C@@H](C)[C@H]1CC[C@H]2C3=CC=C4C[C@@H](O)CC[C@]4(C)[C@H]3CC[C@]12C [ERGOSTEROL] | – | Not Active | 27.9 | 30.6 | – | – | – |
| C=C(CC[C@@H](C)[C@H]1CC[C@H]2C3=C(C[C@H](O)[C@]12C)[C@@]1(C)CC[C@@H](O)[C@@H](C)[C@@H]1CC3=O)C(C)C(=O)OC (stereo not given in full) [METHYL ANTCINATE H] | Not Active | – | 18.1 | 2.5 | – | – | EC50 ([1]; kb): Not Active; IC50 [4, 10]: 16 µM |
| C=C(CC[C@@H](C)[C@H]1CC[C@H]2C3=C(C(=O)[C@H](O)[C@]12C)[C@@]1(C)CC[C@@H](O)[C@@H](C)[C@@H]1CC3=O)C(C)C(=O)O (stereo not given in full) [ZHANKUIC ACID C] | – | – | – | 16.2 | 15.5 | 6.4 | IC50 [4, 10]: 40.3 µM; IC50 ([5]; pmnc): Not Active |
| C=C(CC[C@@H](C)[C@H]1CC[C@H]2C3=C(C(=O)C[C@]12C)[C@@]1(C)CCC(=O)[C@@H](C)[C@@H]1CC3)C(C)C(=O)O (stereo not given in full) [ANTCIN A] | – | – | 29.2 | 4.1 | 4.9 | 10 | IC50 [4, 10]: 45.9 µM |
| C=C(CC[C@@H](C)[C@H]1CC[C@H]2C3=C(C(=O)C[C@]12C)[C@@]1(C)CCC(=O)[C@@H](C)[C@@H]1CC3=O)C(C)C(=O)O (stereo not given in full) [ZHANKUIC ACID A] | – | Not Active | 22.1 | 3.6 | 3 | 6.2 | – |
| C=C(CC[C@@H](C)[C@H]1CC[C@H]2C3=C(C(=O)C[C@]12C)[C@@]1(C)CCC(=O)[C@@H](C)[C@@H]1CC3=O)C(C)C(=O)OC (stereo not given in full) [ZHANKUIC ACID A METHYL ESTER] | – | Not Active | 8.4 | 0.6 | > 20 | > 20 | inhibition at 20 µM [6]: 25%; inhibition at 20 µM ([7]; Homo sapiens, KB, 72 h): 21% |
| C=C(CC[C@@H](C)[C@H]1CC[C@H]2C3=C(C(=O)[C@H](O)[C@]12C)[C@@]1(C)CC[C@@H](O)[C@@H](C)[C@@H]1C[C@@H]3O)C(C)C(=O)O (stereo not given in full) [CAMPHORATIN A] | Not Active | – | – | – | – | – | EC50 ([7]; kb): Not Active |
| C=C(CC[C@@H](C)[C@H]1CC[C@H]2C3=C(C(=O)C[C@]12C)[C@@]1(C)CCC(=O)[C@@H](C)[C@@H]1C[C@@H]3O)C(C)C(=O)OC (stereo not given in full) [CAMPHORATIN F] | – | Not Active | 11.2 | 2.5 | 2 | 2.9 | – |
| c1ccc2c(c1)[I+]c1ccccc1-2 [DIPHENYLENEIODONIUM] | – | – | – | – | – | – | IC50 [4, 10]: 0.4 µM |
| C=C(CC[C@@H](C)[C@H]1CC[C@@H]2C3=C(C(=O)C[C@@]21C)[C@@]1(C)CCC(=O)[C@@H](C)[C@@H]1CC3)C(C)C(=O)OC (stereo not given in full) [CAMPHORATIN J] | Not Active | Not Active | 15.8 | 1.6 | – | – | EC50 ([1]; kb): Not Active |
| C[C@H](/C=C/[C@H](C)[C@H](C)CO)[C@H]1CC[C@H]2C3=CC[C@H]4CC(=O)CC[C@]4(C)[C@H]3CC[C@]12C [CAMPHORATIN I] | Not Active | Not Active | 17.5 | 12.7 | – | – | EC50 ([1]; kb): Not Active |
| C=C(CC[C@@H](C)[C@H]1CC[C@H]2C3=C(C(=O)C[C@]12C)[C@@]1(C)CC[C@@H](O)[C@@H](C)[C@@H]1CC3=O)C(C)C(=O)O (stereo not given in full) [ZHANKUIC ACID B] | – | Not Active | – | 9.6 | 7.3 | 8.5 | IC50 ([5]; pmnc): Not Active |
| C=C(CC[C@@H](C)[C@H]1CC[C@H]2C3=C(C(=O)C[C@]12C)[C@@]1(C)CCC(=O)[C@@H](C)[C@@H]1C[C@@H]3O)C(C)C(=O)O (stereo not given in full) [CAMPHORATIN D] | Not Active | Not Active | 22.6 | 4.2 | – | – | EC50 ([1]; kb): Not Active |
| CC(C)[C@@H](C)/C=C/[C@@H](C)[C@H]1CC[C@@H]2[C@]1(C)CC[C@H]1[C@]23C=C[C@]2(C[C@@H](O)CC[C@]12C)OO3 [ERGOSTEROL PEROXIDE] | – | Not Active | 20.3 | 6.3 | – | – | – |
| C=C(CC[C@@H](C)[C@H]1CC[C@H]2C3=C(C(=O)C[C@]12C)[C@@]1(C)CC[C@@H](O)[C@](C)(O)[C@@H]1CC3=O)C(C)C(=O)O (stereo not given in full) [CAMPHORATIN C] | – | – | – | – | 0.3 | 2.3 | – |
| C=C(CC[C@@H](C)[C@H]1CC[C@H]2C3=C(C(=O)C[C@]12C)[C@@]1(C)CCC(=O)[C@@H](C)[C@@H]1C[C@H]3O)C(C)C(=O)O (stereo not given in full) [CAMPHORATIN G] | – | – | – | – | 15 | 17.5 | – |
| COc1cc([C@@H]2c3cc4c(cc3[C@@H](O[C@@H]3O[C@@H]5CO[C@@H](C)O[C@H]5[C@H](O)[C@H]3O)[C@H]3COC(=O)[C@H]23)OCO4)cc(OC)c1O [ETOPOSIDE] | – | – | – | – | 4.5 | > 36 | – |
| C=C(CC[C@@H](C)[C@H]1CC[C@H]2C3=C(C(=O)C[C@]12C)[C@@]1(C)CC[C@@H](O)[C@@H](C)[C@@H]1CC3=O)C(C)C(=O)OC (stereo not given in full) [CAMPHORATIN E] | – | – | – | – | 0.45 | 2.7 | – |
| C=C(CC[C@@H](C)[C@H]1CC[C@H]2C3=C(C(=O)C[C@]12C)[C@@]1(C)CCC(=O)[C@@H](C)[C@@H]1CC3)C(C)C [CAMPHORATIN H] | Not Active | – | – | – | – | – | EC50 ([1]; kb): Not Active |
| C=C(CC[C@@H](C)[C@H]1CC[C@H]2C3=C(C(=O)C[C@]12C)[C@@]1(C)CC[C@@H](O)[C@@H](C)[C@@H]1C[C@@H]3O)C(C)C(=O)O (stereo not given in full) [CAMPHORATIN B] | Not Active | Not Active | 32.1 | 15.7 | – | – | – |
